Assay results taken from ChEMBL document CHEMBL5214966, “Discovery of BT8009: A Nectin-4 Targeting Bicycle Toxin Conjugate for the Treatment of Cancer” (J Med Chem, 2022).
≈ marks a conversion by molar mass, not a printed value. Calls of active or inactive are those of the source. The calls are words filed in the database; no cut-off is given here. *1 amine or outer side, *2 acyl side, *3 side chain or, on linkers, in order; H or OH if unused. Where a SMILES comes first, the peptide text is derived from it. Bridges are numbered along the chain shown (N, C = ends). [ ]: non-standard residue; d: D form. TATA = O=C(CC[*:1])N1CN(C(=O)CC[*:2])CN(C(=O)CC[*:3])C1

Legend:
[1] = molecular target: T1, Nectin-4 (Homo sapiens, UniProt Q96NY8); experiment: Displacement of tracer from C-terminal FLAG-tagged human Nectin-4 (32 to 349 residues) expressed in baculovirus infected sf9 cells assessed as inhibition constant measured at 5 to 10 mins interval for 60 mins by fluorescence polarization assay
T1 sequence (Q96NY8 whole entry): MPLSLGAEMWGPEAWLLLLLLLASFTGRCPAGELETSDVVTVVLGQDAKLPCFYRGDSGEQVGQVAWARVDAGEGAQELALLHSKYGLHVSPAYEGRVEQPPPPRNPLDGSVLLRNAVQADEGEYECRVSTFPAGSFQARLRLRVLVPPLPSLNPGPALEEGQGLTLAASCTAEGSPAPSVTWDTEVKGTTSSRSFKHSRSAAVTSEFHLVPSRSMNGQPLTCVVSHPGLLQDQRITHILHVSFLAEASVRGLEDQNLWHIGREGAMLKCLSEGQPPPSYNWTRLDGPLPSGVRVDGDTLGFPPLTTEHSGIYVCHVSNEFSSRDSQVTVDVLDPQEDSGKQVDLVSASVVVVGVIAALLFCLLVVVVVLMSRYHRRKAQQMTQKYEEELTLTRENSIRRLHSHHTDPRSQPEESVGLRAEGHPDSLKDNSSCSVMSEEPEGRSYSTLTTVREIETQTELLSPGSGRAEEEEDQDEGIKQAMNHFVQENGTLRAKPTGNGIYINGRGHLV

[2] = Thermodynamic solubility of the compound in phosphate buffer at pH 7.4; type: physicochemical; conditions: read-out: Therm_solubility
In short: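 Thermodynamic solubility measured in phosphate buffer at pH 7.4, expressed in mg/mL.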

[3] = Stability in mouse plasma assessed as half life measured upto 24 hrs by LC-MS/MS analysis; type: ADME, cell-free
[4] = Stability in human plasma assessed as half life measured upto 24 hrs by LC-MS/MS analysis; type: ADME, cell-free
[5] = system: MDA-MB-468; experiment: Antitumor activity against human MDA-MB-468 cells xenografted in Balb/c mouse model assessed as tumor regression 5 mg/kg, iv administered as bolus injection once weekly for 18 days and measured upto 42 days; type: functional, organism-based; conditions: time <= 42.0 day
In short: (§1)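 Dosing regimens were 3 mg/kg once weekly, 3 mg/kg twice weekly, or 5 mg/kg once weekly. Dosing ran 18 days. After dosing stopped, the 5 mg/kg once-weekly group was followed to day 42. Read-out was tumour growth/regression.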

[6] = Clearance in mouse plasma at 3 mg/kg, iv administered as bolus injection; type: ADME, organism-based
In short: (§2)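 Mouse pharmacokinetics after a single 3 mg/kg IV bolus. Terminal half-life, plasma clearance (mL/min/kg) and steady-state volume of distribution (L/kg) were derived from plasma levels.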

[7] = system: MDA-MB-468; experiment: Antitumor activity against human MDA-MB-468 cells xenografted in Balb/c mouse model assessed as tumor regression at 3 mg/kg, iv administered as bolus injection once weekly for 18 days; type: functional, organism-based; conditions: time 18.0 day; in short: as §1
[8] = system: MDA-MB-468; experiment: Antitumor activity against human MDA-MB-468 cells xenografted in Balb/c mouse model assessed as tumor regression at 3 mg/kg, iv twice weekly or 5 mg/kg, iv once weekly administered as bolus injection for 18 days; type: functional, organism-based; conditions: dose 3-5 mg/kg, time 18.0 day; in short: as §1
[9] = Toxicity in Balb/c mouse assessed as drug tolerability at 3 to 5 mg/kg, iv administered as bolus injection measured upto 42 days; type: organism-based; conditions: in vivo, 1008 h, dose 3-5 mg/kg, time < 42 day
In short: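 Doses were 3 mg/kg once or twice weekly and 5 mg/kg once weekly over 18 days, with one group monitored to day 42.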

[10] = Plasma protein binding in human LC/MS/MS analysis; type: ADME, cell-free; conditions: read-out: PPB (converted)
[11] = Plasma protein binding in mouse by LC/MS/MS analysis; type: ADME, cell-free; conditions: read-out: PPB (converted)
[12] = Half life in mouse at 3 mg/kg, iv administered as bolus injection; type: ADME, organism-based; conditions: in vivo; in short: as §2
[13] = Volume of distribution at steady state in mouse at 3 mg/kg, iv administered as bolus injection; type: ADME, organism-based; conditions: in vivo, read-out: Vdss; in short: as §2

clearance [6] [mL/min/kg] | fraction unbound [10] | fraction unbound [11] | half-life [12] [h] | Vd [13] [L/kg] | SMILES | Ki [1] [nM] | solubility thermodynamic [2] [µg/mL] | half-life [3] [h] | half-life [4] [h] | Activity [5] | Activity [7] | Activity [8] | Activity [9]
 |  |  |  |  | CC[C@H](C)[C@@H]1NC(=O)[C@@H]2CCCN2C(=O)[C@H](Cc2c[nH]c3ccccc23)NC(=O)[C@H](CO)NC(=O)[C@H](Cc2c[nH]c3ccccc23)NC(=O)[C@H](CC(N)=O)NC(=O)[C@H](CCCCN)NC(=O)[C@H](CCSC)NC(=O)[C@@H]2CSCCC(=O)N3CN(CN(C3)C(=O)CCSC[C@@H](NC(C)=O)C(=O)N3CCC[C@H]3C(=O)N[C@@H](Cc3ccccc3)C(=O)NCC(=O)N2)C(=O)CCSC[C@@H](C(=O)N[C@H](C(=O)N[C@@H](CC(N)=O)C(=O)N[C@@H](CCCCN)C(N)=O)[C@@H](C)O)NC(=O)[C@H](Cc2c[nH]c3ccccc23)NC1=O (Ac-[dC]PFGCMKNWSWPIWCTNK-NH2; linker 1-5-15 via TATA) | 13.5 | 4400 (≈ 1770 µM) | 2.2 | > 24 |  |  |  | 
3.5 | 0.207 | 0.118 | 1 | 0.25 | CC[C@H](C)[C@@H]([C@H](CC(=O)N1CCCC1[C@@H](OC)[C@H](C)C(=O)N[C@@H](C)[C@H](O)c1ccccc1)OC)N(C)C(=O)[C@@H](NC(=O)[C@H](C(C)C)N(C)C(=O)OCc1ccc(NC(=O)[C@H](CCCNC(N)=O)NC(=O)[C@@H](NC(=O)CCCC(=O)NCCC(=O)N(C)CC(=O)N(C)CC(=O)N(C)CC(=O)N(C)CC(=O)N(C)CC(=O)N(C)CC(=O)N(C)CC(=O)N(C)CC(=O)N(C)CC(=O)N(C)CC(=O)N[C@@H](C)N[C@@H](CCCCNC(=N)N)C(=O)N[C@@H](CC(=O)O)C(=O)N[C@H]2CSCCC(=O)N3CN4CCC(=O)SC[C@H](NC(=O)[C@H](CC(C)C)NC(=O)[C@@H]5CCCN5C(=O)[C@H](CC(N)=O)NC(=O)[C@H](C(C)C)NC(=O)[C@H](CC(C)C)NC(=O)C5C[C@@H](O)CN5C2=O)C(=O)N[C@@H](CC(C)C)C(=O)N[C@@H](Cc2c[nH]cn2)C(=O)N2CCCC2C(=O)N[C@@H](CC(=O)O)C(=O)N[C@@H](Cc2c[nH]c5ccccc25)C(=O)N[C@@H](Cc2c[nH]c5ccccc25)C(=O)NC(CCCCNC(=N)N)C(=O)N[C@H](C(N)=O)CSCCC(=O)N(C4)C3)C(C)C)cc1)C(C)C (stereo partly specified) |  | 800 (≈ 175 µM) | 4.4 | > 57.8 | Active | Active | Active | Non-Toxic
